Bioassay records: PubChem, several laboratories
Only some compounds are listed: those with a hit (about 5.3% of all), similar ones and a draw of the others.
HIV Rev-RRE inh: disrupts HIV-1 Rev binding to RRE RNA; actives 0.79% (n = 97,000); Rev peptide-RRE RNA binding, FRET; P05866; inhibition, % at 8 µM;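 active means inhibition above the screen-wide mean plus 3 SD, cut at about 35% in these data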;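 further: 0% = median DMSO wells and 100% = median Neomycin B control wells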
Target sequence (P05866 whole entry, looked up): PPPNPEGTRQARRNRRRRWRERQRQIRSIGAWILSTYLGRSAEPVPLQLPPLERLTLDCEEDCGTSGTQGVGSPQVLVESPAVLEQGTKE
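Test system: labelled RRE RNA duplex and labelled Rev peptide. Times: 5 min compound–RNA preincubation, then 15 min with peptide, 25 °C. Doses: single-dose 8 µM. Measured by: FRET, excitation 480 nm, emission 540 nm donor and 671 nm acceptor. Measure: % inhibition of FRET ratio versus controls.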
FAK inh: inhibitors of human focal adhesion kinase; Q05397; biochemical FAK kinase activity assay; inhibition, %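 (tested at 7 µM)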; actives 0.84% (n = 97,000);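 further: 0% = DMSO and 100% = reference compound high control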
PLK1 kinase inh: inhibitors of human PLK1 kinase. inhibition, % at 10 µM. AID 619. actives 0.53% (n = 97,000). P53350. recombinant PLK1 kinase, TR-FRET peptide phosphorylation;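 active means inhibition of 50% or more in the single-concentration screen; inactive means inhibition below 50%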;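 further: 0% = DMSO max control and 100% = H-89 dihydrochloride min control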
Target sequence (P53350 whole entry, looked up): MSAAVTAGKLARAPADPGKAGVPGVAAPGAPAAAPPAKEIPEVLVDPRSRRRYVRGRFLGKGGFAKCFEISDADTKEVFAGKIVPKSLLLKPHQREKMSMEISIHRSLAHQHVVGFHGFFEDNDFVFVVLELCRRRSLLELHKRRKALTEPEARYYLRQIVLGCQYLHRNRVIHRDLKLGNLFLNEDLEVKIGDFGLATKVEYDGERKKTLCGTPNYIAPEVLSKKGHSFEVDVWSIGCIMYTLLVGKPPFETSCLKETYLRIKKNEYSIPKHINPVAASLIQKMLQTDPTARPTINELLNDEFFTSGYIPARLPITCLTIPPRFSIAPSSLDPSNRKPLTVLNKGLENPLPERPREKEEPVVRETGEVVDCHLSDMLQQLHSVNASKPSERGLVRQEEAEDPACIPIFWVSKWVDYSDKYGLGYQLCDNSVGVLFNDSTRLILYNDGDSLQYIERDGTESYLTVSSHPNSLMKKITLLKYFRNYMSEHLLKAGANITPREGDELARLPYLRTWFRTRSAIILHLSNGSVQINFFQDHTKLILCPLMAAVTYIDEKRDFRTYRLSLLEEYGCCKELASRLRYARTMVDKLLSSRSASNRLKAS
Cav3 T inh: inhibitors of human Cav3.2 T-type calcium channel; O95180; B-score at 10 µM; AID 449739; Cav3.2-expressing cells, Fluo-4 calcium fluorescence FDSS; hits give low values; actives 4% (n = 100,000);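 active means single-dose well whose peak fluorescence ratio is a statistical outlier from its plate by either plate-standardised score or position-corrected B-score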
Plk1 PBD FP: Plk1 (human) PBD binding inhibition | P53350 | Plk1 PBD phosphopeptide binding, fluorescence polarization | inhibition, %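 (tested at about 20 µM)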 | actives 0.13% (n = 97,000) | AID 693; in the data active means inhibition above about 34%, passing the limit was not always enough
EphB4 ephrin blk: blocks human EphB4 binding to ephrin-B2. inhibition, % at 7 µM. actives 0.15% (n = 97,000). AID 720. EphB4 LBD / TNYL-RAW-Alexa532 peptide, fluorescence polarization;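 active means inhibition above the screen-wide mean inhibition plus 3 SD, cut at about 15% in these data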;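 further: 0% = DMSO wells and 100% = excess unlabeled TNYL-RAW peptide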
FAK inh confirm: confirmation of human focal adhesion kinase (FAK) inhibitors; shares compounds with FAK inh; FAK kinase biochemical inhibition assay; inhibition, % at 7 µM; actives 28% (n = 750); AID 794
The depositor's hits bear a star; i = inactive; . = no result shown. Unless noted, no stated cut-off is given here; in the data, active means inhibition above about 19%; inactive means the rest.

SMILES | HIV Rev-RRE inh | FAK inh | PLK1 kinase inh | Cav3 T inh | Plk1 PBD FP | EphB4 ephrin blk | FAK inh confirm
O=C(N/N=C/c1ccc2ccccc2c1)c1ccc(COc2ccc3c(c2)CCC3)o1 | 5.0 | 33.5* | -11.2 | -4.25 | -20.3 | -8.4 | 24.0*
COc1ccc(N2CCN(C(=O)C3CCC(Cn4c(=S)[nH]c5ccccc5c4=O)CC3)CC2)cc1 (centres undefined) | . | . | . | -3.76 | . | . | .
O=c1cc(-c2ccccc2Cl)oc2c(NS(=O)(=O)c3ccccc3OC(F)(F)F)ccc(O)c12 | . | . | . | -1.26 | . | . | .
Cc1ccc(C)c(-n2c(SCC(=O)Nc3nnc(C)s3)nnc2-c2ccoc2C)c1 | 0.9 | 1.0 | -8.0 | -1.81 | -9.2 | 8.3 | .
Cc1c(Br)cc(C(=O)NC2CCCCC2)c(C)c1C | 6.0 | 4.6 | -7.0 | -0.479 | -35.5 | 9.9 | .
Clc1ccc2[nH]c3c(c2c1)CCc1cn[nH]c1-3 | -1.9 | 19.6* | 4.3 | -0.344 | -33.0 | -1.5 | 6.9
COc1ccc(-c2oc3ncnc(NCCN4CCOCC4)c3c2-c2ccc(OC)cc2)cc1 | -2.0 | 20.8* | 7.4 | 1.03 | 7.2 | -4.7 | 9.7
CCOC(=O)c1ccc(CSc2nnc(C)n2N)o1 | 10.2 | -1.2 | -2.3 | -0.0813 | 17.4 | -9.3 | .
COc1ccc(C(=O)CSc2nnc(CNc3ccc(C)cc3C)n2Cc2ccco2)cc1 | -0.2 | 6.4 | -10.9 | . | -6.2 | -0.6 | .
Cc1ccc2cc3cc(C(=O)NCc4ccco4)oc3nc2c1 | 9.1 | 21.1* | -8.0 | 0.157 | 2.3 | -5.1 | 5.4
O=C(NCc1ccccc1)c1ccc(CS(=O)(=O)c2ccccc2)o1 | 2.7 | -0.7 | -10.8 | -0.0965 | 8.9 | 4.3 | .
CCc1ccc(N(C(=O)c2ccco2)C(C(=O)NC2CCCC2)c2ccco2)cc1 (centres undefined) | -1.1 | -0.6 | -7.7 | -1.95 | -8.5 | 1.6 | .
O=[N+]([O-])c1cc(/C=N\Nc2nccs2)ccc1O | -5.2 | 91.3* | -9.0 | . | -8.8 | -1.2 | 71.8*
CCOc1ccc(C2C(C#N)=C(N)SC(N)=C2C#N)c(OCC)c1 | 20.6 | -4.3 | -2.5 | 1.75 | -5.3 | -6.0 | .
COc1ccc(CCn2c(=S)[nH]c3cc(C(=O)NCc4ccco4)ccc3c2=O)cc1OC | 2.2 | 35.2* | -11.6 | . | -10.9 | 7.2 | 11.6
COCCNC(=O)C(c1ccc(C)o1)N(C(=O)c1snc(C(N)=O)c1N)c1ccc(C)c(C)c1 (centres undefined) | 3.4 | 23.0* | -21.5 | -1.75 | -8.4 | 4.1 | 9.4
CCOc1ccc2nc(NC3=NC(C)(C)C=C(C)N3)nc(C)c2c1 | 9.6 | 0.6 | -6.8 | -1.18 | -20.6 | -7.6 | .
O=C(Nc1ccc2c(c1)OCCO2)c1cccc2nc3ccccc3nc12 | 0.1 | 38.0* | -6.5 | -1.26 | 8.2 | 9.1 | 16.1
CSc1cccc(NC(=O)CN(c2ccccc2)S(=O)(=O)N(C)C)c1 | 3.1 | 18.6 | 7.2 | -2.93 | 15.9 | 5.9 | .
CC1CCCN(C(=O)C2CCN(S(=O)(=O)c3cccc4cccnc34)CC2)C1 (centres undefined) | 2.5 | 1.3 | -10.4 | -3.37 | 11.1 | -2.6 | .
O=C(Nc1ccccc1N1CCCCC1)c1ccco1 | 11.3 | 23.7* | -6.3 | -2.96 | 5.1 | 5.4 | 9.1
CC(C)(C)C(=O)c1sc(Nc2ccccc2)nc1N | 0.6 | 32.4* | -9.9 | -1.76 | -1.2 | 4.0 | 18.6
CCOC(=O)C1CCN(C(=O)Nc2ccc3nc(-c4ccco4)c(-c4ccco4)nc3c2)CC1 | -6.5 | 92.9* | 7.8 | -2.79 | -5.9 | 3.6 | 5.1
CCOc1ccc2nc(NC(=O)CCC(=O)c3cccs3)sc2c1 | 7.8 | 0.6 | -4.6 | -0.00189 | 0.7 | -2.2 | .
Cc1cc(NC(=O)Cn2c(=O)n(Cc3ccccc3)c(=O)c3ccccc32)no1 | 1.9 | 0.7 | -9.0 | . | -5.9 | -8.9 | .
SMILES | HIV Rev-RRE inh | FAK inh | PLK1 kinase inh | Cav3 T inh | Plk1 PBD FP | EphB4 ephrin blk | FAK inh confirm
COC(C[C@H]1O[C@H]1[C@@H](O)[C@H](C)OCc1ccccc1)OC | . | . | . | -0.557 | . | . | .
COc1cc(-c2cc(OC)c3c(C)oc(C)c3c(=O)c2)ccc1O | 4.5 | 20.5* | 3.0 | -2.11 | -24.3 | 3.8 | 12.7
COC(=O)c1c(C)[nH]c(O)c1C=Nc1ccc(C(C)C)cc1 | -0.2 | 29.2* | -5.5 | -0.0104 | -20.2 | 1.2 | 10.0
CCOC(=O)CC(=O)Nc1nc2ccccc2s1 | 3.0 | 5.7 | -13.8 | -0.17 | -22.7 | -9.3 | .
CC1CCCN(Cc2c(O)ccc3c(=O)c(-c4nc5ccccc5s4)c(N)oc23)C1 (centres undefined) | 8.9 | 34.2* | -0.8 | 0.784 | -4.3 | 3.1 | 8.0
Clc1ccccc1C(c1ccccc1)(c1ccccc1)n1ccnc1 | . | . | . | -3.15 | . | . | .
CCOc1ccc(NC(=O)CC2C(=O)N(C)C(=S)N2Cc2ccc3c(c2)OCO3)cc1 (centres undefined) | 8.9 | 0.2 | -13.1 | -1.88 | 3.1 | 3.2 | .
O=C1CC(N2CCN(c3nc4ccccc4s3)CC2)C(=O)N1Cc1cccs1 (centres undefined) | 7.2 | 1.2 | -5.4 | -1.19 | -19.1 | -11.7 | .
O=S(=O)(NCCn1ccc2ccccc21)c1ccccc1 | 3.5 | 4.2 | -11.7 | -1.52 | -14.8 | 0.7 | .
CCO[C@H]1OC(C(N)=O)=C[C@@H](C(C)(C)C)[C@@H]1CCCO | . | . | . | 1.15 | . | . | .
CCN1CCc2c(sc(N)c2C#N)C1 | 69.0* | 26.2* | 5.7 | -1.73 | 8.1 | 6.4 | 18.8*
Cc1ccc(CNc2ccc(O)cc2)cc1 | -9.7 | 51.9* | -4.8 | 0.82 | 3.9 | 0.9 | -0.4
Cc1ccc(-c2n[nH]c(=S)n2/N=C/C=C\c2ccccc2[N+](=O)[O-])cc1 | -0.2 | 29.1* | -15.8 | . | -12.4 | 2.5 | 15.1
COC(=O)CNC(=O)CN1C(=O)N(c2ccccc2)C(N(O)C(=O)Nc2ccccc2)C1(C)C (centres undefined) | 0.4 | 0.3 | -7.8 | 0.675 | 8.9 | 0.1 | .
COC(=O)/C(=C/Nc1ccc(O)cc1)[N+](=O)[O-] | 6.0 | 37.9* | 3.2 | -0.0131 | -5.7 | 4.8 | -2.6
O=C(CSCc1cnn(-c2ccccc2)c1-n1cccc1)N1CCN(Cc2ccccc2)CC1 | 1.2 | 1.7 | -8.0 | -4.21 | 13.2 | -7.9 | .
c1cc2ccc3ccc(CN4CCOCC4)c4ccc(c1)c2c34 | 5.8 | 40.8* | -1.2 | 0.629 | -21.7 | 4.1 | 40.6*
CC1(C)Cc2c(C#N)c(NCc3ccco3)nc(-c3ccco3)c2CO1 | . | . | . | -0.753 | . | . | .
COC(=O)[C@@H]1C[C@@]2(O)[C@@H](O)[C@@H](O)[C@@H](O)C[C@H]2N1CC(c1ccccc1)c1ccccc1 | . | . | . | -2.19 | . | . | .
COC(=O)c1ccccc1S(=O)(=O)Nc1ccc2cn[nH]c2c1 | 4.3 | 20.1* | -1.4 | -0.232 | -4.1 | 0.8 | 14.8
COc1ccc(/C=C2\CCc3ccccc3C2=O)cc1Cn1nc(C)c(Br)c1C | 5.5 | 1.1 | -13.3 | . | 32.8 | -9.6 | .
